Results on 22 compounds are retold here after the M2OR odorant receptor database.

Each structure is given as a SMILES string. Residue numbers refer to the chain shown, from its start.

What all share (settings): stereoisomer not certain
Experiment [1] deals with T1, OR2T7 (Homo sapiens) (UniProt P0C7T2).
T1 sequence (whole entry): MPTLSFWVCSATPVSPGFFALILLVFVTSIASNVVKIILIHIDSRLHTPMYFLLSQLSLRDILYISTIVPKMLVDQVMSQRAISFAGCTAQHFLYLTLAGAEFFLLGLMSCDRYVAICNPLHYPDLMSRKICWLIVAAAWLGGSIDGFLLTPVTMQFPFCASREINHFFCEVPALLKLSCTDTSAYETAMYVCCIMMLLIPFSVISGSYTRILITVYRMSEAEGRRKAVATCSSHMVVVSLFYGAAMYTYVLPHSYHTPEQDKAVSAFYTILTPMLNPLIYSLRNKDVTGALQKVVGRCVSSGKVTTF
The procedure, abridged:
(§1)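 Values were gathered from published papers (main text and supplementary material), with extra details requested from the original authors when needed, and checked for typos and inconsistencies. Each receptor–molecule pair is called responsive (active) if the original authors judged the measured signal statistically different from baseline, and non-responsive (inactive) otherwise. Assay methods varied by source, often transient mammalian cell-line luciferase assays. Recorded details include cell line, G-protein, co-transfected protein and tags.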

Experiment [2] concerns the target T2, OR2T8 (Homo sapiens) (UniProt A6NH00).
T2 sequence (whole entry): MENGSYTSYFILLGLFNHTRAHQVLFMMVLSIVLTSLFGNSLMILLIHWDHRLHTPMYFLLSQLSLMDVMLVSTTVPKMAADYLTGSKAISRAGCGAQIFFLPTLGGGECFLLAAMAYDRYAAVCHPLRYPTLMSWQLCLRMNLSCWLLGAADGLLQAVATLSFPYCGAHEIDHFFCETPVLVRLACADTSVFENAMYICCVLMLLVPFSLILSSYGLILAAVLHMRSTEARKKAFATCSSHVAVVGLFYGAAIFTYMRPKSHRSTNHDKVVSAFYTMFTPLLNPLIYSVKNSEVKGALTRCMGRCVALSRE
The procedure, abridged: as §1

The target in experiment [3] is T3, OR2V1 (Homo sapiens) (UniProt Q8NHB1).
T3 sequence (whole entry): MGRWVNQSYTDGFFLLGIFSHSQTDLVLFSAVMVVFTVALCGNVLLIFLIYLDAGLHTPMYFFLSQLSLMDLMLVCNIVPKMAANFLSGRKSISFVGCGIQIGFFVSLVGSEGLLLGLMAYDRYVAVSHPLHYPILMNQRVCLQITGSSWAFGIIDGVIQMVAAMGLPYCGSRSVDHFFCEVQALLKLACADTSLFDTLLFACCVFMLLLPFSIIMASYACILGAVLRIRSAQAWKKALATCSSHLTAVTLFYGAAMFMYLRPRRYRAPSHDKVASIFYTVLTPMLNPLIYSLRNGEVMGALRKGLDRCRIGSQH
The procedure, abridged: as §1

Experiment [4] has as its target T4, OR2V2 (Homo sapiens) (UniProt Q96R30).
T4 sequence (whole entry): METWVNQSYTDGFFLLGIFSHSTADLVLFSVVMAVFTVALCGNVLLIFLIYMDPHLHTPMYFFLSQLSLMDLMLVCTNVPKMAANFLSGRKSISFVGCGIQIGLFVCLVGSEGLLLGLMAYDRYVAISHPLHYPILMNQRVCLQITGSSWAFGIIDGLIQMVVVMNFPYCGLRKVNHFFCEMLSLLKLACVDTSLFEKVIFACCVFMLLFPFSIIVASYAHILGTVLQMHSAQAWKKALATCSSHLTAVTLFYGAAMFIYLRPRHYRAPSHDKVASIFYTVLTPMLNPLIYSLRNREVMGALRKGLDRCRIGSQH
The procedure, abridged: as §1

For experiment [5], the target named is T5, OR2W1 (Homo sapiens) (UniProt Q9Y3N9).
T5 sequence (whole entry): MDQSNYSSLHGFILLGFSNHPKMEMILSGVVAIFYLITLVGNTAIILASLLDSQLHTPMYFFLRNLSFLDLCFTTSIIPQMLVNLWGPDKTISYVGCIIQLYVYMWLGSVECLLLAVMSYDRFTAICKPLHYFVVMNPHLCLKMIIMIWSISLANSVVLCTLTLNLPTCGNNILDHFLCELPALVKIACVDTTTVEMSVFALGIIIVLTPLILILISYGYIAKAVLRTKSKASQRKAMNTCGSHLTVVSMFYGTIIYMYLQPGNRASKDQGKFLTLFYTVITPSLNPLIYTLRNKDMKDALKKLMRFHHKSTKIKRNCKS
The procedure, abridged:
as §1

For experiment [6], the target named is T6, OR2W3 (Homo sapiens) (UniProt Q7Z3T1).
T6 sequence (whole entry): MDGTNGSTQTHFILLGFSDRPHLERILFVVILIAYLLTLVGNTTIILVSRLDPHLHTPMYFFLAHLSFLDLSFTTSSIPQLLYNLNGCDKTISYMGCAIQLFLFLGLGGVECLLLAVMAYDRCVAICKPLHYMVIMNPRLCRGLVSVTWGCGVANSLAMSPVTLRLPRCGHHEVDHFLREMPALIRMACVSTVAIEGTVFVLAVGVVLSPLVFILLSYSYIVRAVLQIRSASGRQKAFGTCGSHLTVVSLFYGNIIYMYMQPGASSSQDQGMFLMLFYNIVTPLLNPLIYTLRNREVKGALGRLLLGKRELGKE
The procedure, abridged: as §1

Experiment [7] concerns the target T7, OR2W5P (Homo sapiens) (UniProt A6NFC9).
T7 sequence (whole entry): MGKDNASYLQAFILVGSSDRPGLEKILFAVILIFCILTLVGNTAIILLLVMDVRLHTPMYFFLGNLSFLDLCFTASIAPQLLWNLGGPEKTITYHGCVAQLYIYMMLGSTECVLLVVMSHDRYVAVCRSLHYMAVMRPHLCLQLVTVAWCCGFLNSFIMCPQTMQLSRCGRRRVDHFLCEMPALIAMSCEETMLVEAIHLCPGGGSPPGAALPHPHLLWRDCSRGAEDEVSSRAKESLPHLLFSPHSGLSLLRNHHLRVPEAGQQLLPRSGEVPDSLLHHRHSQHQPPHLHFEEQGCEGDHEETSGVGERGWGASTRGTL
The procedure, abridged: as §1

The target of experiment [8] is T8, OR2Y1 (Homo sapiens) (UniProt Q8NGV0).
T8 sequence (whole entry): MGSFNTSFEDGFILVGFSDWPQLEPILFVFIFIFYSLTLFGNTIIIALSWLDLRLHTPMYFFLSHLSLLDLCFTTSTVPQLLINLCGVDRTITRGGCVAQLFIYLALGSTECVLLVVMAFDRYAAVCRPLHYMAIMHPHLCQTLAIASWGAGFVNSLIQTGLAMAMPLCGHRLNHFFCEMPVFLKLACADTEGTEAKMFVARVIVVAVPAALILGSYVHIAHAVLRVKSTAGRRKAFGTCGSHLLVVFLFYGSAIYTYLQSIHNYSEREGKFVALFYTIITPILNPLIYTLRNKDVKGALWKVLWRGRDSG
The procedure, abridged:
as §1

Experiment [9] addresses T9, OR2Z1 (Homo sapiens) (UniProt Q8NG97).
T9 sequence (whole entry): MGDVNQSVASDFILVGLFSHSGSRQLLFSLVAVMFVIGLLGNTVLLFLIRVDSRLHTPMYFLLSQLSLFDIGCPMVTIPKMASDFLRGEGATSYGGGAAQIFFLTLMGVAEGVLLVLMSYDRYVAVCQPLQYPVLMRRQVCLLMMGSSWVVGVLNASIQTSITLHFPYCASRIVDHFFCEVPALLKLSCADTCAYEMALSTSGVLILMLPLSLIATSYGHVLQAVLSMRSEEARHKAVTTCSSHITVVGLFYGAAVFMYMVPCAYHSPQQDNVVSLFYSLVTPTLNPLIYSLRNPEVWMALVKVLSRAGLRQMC
The procedure, abridged: as §1

The target in experiment [10] is T10, OR3A1 (Homo sapiens) (UniProt P47881).
T10 sequence (whole entry): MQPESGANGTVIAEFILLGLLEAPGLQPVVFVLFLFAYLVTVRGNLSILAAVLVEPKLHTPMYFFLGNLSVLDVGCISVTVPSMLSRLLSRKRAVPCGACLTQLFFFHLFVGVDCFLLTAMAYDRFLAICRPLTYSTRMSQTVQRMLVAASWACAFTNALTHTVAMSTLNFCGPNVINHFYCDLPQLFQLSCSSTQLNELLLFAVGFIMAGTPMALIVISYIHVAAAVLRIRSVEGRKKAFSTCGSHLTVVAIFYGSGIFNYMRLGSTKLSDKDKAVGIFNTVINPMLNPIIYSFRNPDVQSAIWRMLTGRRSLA
The procedure, abridged:
as §1

In experiment [11] the target is T11, OR3A2 (Homo sapiens) (UniProt P47893).
T11 sequence (whole entry): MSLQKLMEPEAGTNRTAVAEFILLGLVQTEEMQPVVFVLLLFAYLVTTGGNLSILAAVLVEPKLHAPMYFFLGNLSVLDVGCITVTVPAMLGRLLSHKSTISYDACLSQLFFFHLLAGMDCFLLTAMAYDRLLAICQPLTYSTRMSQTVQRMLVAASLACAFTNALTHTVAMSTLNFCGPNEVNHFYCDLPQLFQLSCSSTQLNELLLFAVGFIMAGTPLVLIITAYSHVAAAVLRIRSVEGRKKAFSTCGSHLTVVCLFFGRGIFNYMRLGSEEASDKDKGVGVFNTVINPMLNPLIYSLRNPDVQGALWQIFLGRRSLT
The procedure, abridged:
as §1

In experiment [12] the target is T12, OR3A3 (Homo sapiens) (UniProt P47888).
T12 sequence (whole entry): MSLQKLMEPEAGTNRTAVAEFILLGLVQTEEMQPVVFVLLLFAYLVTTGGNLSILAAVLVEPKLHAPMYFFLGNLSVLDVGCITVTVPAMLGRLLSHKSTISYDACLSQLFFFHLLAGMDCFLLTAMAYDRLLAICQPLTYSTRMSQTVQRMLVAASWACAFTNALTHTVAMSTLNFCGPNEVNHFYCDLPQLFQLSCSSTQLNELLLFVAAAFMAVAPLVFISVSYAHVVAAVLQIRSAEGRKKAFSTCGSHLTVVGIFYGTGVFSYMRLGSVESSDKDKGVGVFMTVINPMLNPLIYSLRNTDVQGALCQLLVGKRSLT
The procedure, abridged: as §1

Experiment [13] has as its system T13, OR2W1.
T13 sequence (whole entry): T5 sequence (whole entry) with D296N
The procedure, abridged: as §1

Experiment [14] has as its system T14, OR2W1.
T14 sequence (whole entry): T5 sequence (whole entry) with M81V
The procedure, abridged: as §1
The source holds these as a separate data set.

For the compound `CCC(S)C(C)CO` (centres undefined), the “odorant receptor agonist call” value in [1], in [2], in [3], in experiment [4], in experiment [5] and in experiment [6] was “inactive” throughout. In addition, the “odorant receptor agonist call” value in experiment [7], in experiment [8], in experiment [9], in experiment [10], in experiment [11] and in [12] was “inactive” throughout.

As to `CCCCCCOC(C)=O`, the “odorant receptor agonist call” value in [5], in experiment [13] and in experiment [14] was “active” each time.

Take `CCC(C)C(=O)OC` (centres undefined): in experiment [5], the “odorant receptor agonist call” value was “inactive”.

As for `CCCC(=O)OC`, the “odorant receptor agonist call” value in experiment [5], in [13] and in [14] was “active” each time.

On to `CCC=CCCC=O`, for which the “odorant receptor agonist call” value in experiment [5], in [13] and in [14] was “active” throughout.

As to `CC(C)=CCCC(C)CCO` (centres undefined), the “odorant receptor agonist call” value in experiment [5] is “active”.

For `CC=CC(=O)C(C)CC` (centres undefined), in experiment [5], the “odorant receptor agonist call” value was “inactive”.

For `CCCCC1OC(=O)CC1C` (centres undefined), the “odorant receptor agonist call” value in experiment [5], in experiment [13] and in [14] was “active” throughout.

`CSCc1ccccc1`: the “odorant receptor agonist call” value in [5], in experiment [13] and in [14] was “active” each time.

For the compound `CCc1cccc(O)c1`, the “odorant receptor agonist call” value in experiment [5] and in experiment [13] was “active” each time. The “odorant receptor agonist call” value in experiment [14] is “inactive”.

`CC(=O)OCC=Cc1ccccc1`: the “odorant receptor agonist call” value in [5], in experiment [13] and in experiment [14] was “active” in each case.

On to `CSCc1ccco1`, for which the “odorant receptor agonist call” value in [5], in experiment [13] and in [14] was “active” each time.

For the compound `CCO`, the “odorant receptor agonist call” value in experiment [5] is “inactive”.

Take `CCOC(=O)C(C)CC` (centres undefined): the “odorant receptor agonist call” value in experiment [5] and in experiment [13] was “active” throughout. For the same compound, the “odorant receptor agonist call” value in experiment [14] was “inactive”.

Regarding `Cc1cccc(O)c1`, the “odorant receptor agonist call” value in experiment [5] is “inactive”.

In the case of `OCc1ccccc1`, the “odorant receptor agonist call” value in experiment [5] is “inactive”.

Regarding `c1coc(CSCc2ccco2)c1`, the “odorant receptor agonist call” value in experiment [5], in experiment [13] and in experiment [14] was “active” each time.

For the compound `CCC(C)COC(C)=O` (centres undefined), the “odorant receptor agonist call” value in experiment [5] is “inactive”. Besides, the “odorant receptor agonist call” value in experiment [13] and in [14] was “active” each time.

For `CCCSSSCCC`, the “odorant receptor agonist call” value in experiment [5] and in [13] was “active” in each case. The “odorant receptor agonist call” value in experiment [14] is “inactive”.

With `COc1nccnc1C(C)C`, the “odorant receptor agonist call” value in experiment [5] was “inactive”.

On to `CCOc1ccc2ccccc2c1`, for which, in experiment [5], the “odorant receptor agonist call” value is “active”.

With `CCOC(=O)CC(C)C`, the “odorant receptor agonist call” value in [5] and in experiment [13] was “active” in each case. In addition, the “odorant receptor agonist call” value in [14] is “inactive”.
